# Results from different studies.
# Protocols differ between the studies behind these lines.
SMILES,tested on,assay,test system,setting,endpoint,value
C[C@@H]1C[C@@H]([C@H](O)CC2CC(=O)NC(=O)C2)C(=O)[C@@H](C)C1,Pseudomonas aeruginosa,"microbial growth, broth dilution",ATCC27 ATCC27853,,MIC,16 µg/mL
Cc1cc(=O)oc2cc(OCCCC[Se]C#N)ccc12,T47D,"cell growth or viability, SRB",,,GI50,2.2 µM
C[C@@H](N)[C@H](O)CCCCCCCC(=O)CCCCCCCCCCCCCC[C@@H](O[C@@H]1O[C@H](CO)[C@H](O)[C@H](O)[C@H]1O)[C@@H](C)N,Pseudomonas aeruginosa,"microbial growth, resazurin",ATCC27853,50 µM,inhibition,99%
N.N.[Cl][Pt][Cl],SU-DHL-2,"cell growth or viability, ATP luminescence",,72 h,IC50,0.56 µM
O=[N+]([O-])c1ccc(NCCCCN=C=S)c2nonc12,T47D,"cell growth or viability, MTT",,24 h,IC50,2.8 µM
NCC[C@H](O)C(=O)N[C@@H]1C[C@H](N)[C@@H](O[C@H]2O[C@H](CN)[C@@H](O)[C@H](O)[C@H]2O)[C@H](O)[C@H]1O[C@H]1O[C@H](CO)[C@@H](O)[C@H](N)[C@H]1O,Mycobacteroides abscessus,"microbial growth, broth dilution",,,MIC90,3.4 µg/mL
C#CCCCCCC(=O)NCc1c(O)c(=O)cc(C)n1C,Pseudomonas aeruginosa,microbial growth,PAO1,,IC50,> 100 µM
N#C[Se]CCCCOc1ccc2c(-c3ccccc3)cc(=O)oc2c1,T47D,"cell growth or viability, SRB",,,GI50,26 µM
O=c1c2ccccc2[se]n1-c1ccccc1,Zika virus,viral replication,,48 h,IC50,7.4 µM
C#CCCCCC(=O)NCc1cc(=O)c(O)c(CNC(=O)CCCCCC)n1C,Pseudomonas aeruginosa,microbial growth,PAO1,,IC50,> 100 µM
Cc1c(Cl)c(=O)oc2cc(OCCCC[Se]C#N)ccc12,MIA PaCa-2,"cell growth or viability, SRB",,,GI50,13 µM
C#CCCC1(CCC(=O)NCc2cc(=O)c(O)c(CNC(=O)CCCCCC)n2C)N=N1,Pseudomonas aeruginosa,microbial growth,PAO1,,IC50,> 100 µM
NNC(=O)c1ccncc1,Mycobacteroides abscessus,"microbial growth, broth dilution",,,MIC90,> 500 µg/mL
